Assay [1] relates to PANC-1. Description: Antiproliferative activity against human Panc-1 cells assessed as reduction in cell growth incubated for 72 hrs by SRB assay. Type of assay: functional, cell-based. The settings on record: PANC-1, 72 h. The method in brief:
(§1)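 Cells were seeded in triplicate at 3×10³/well (Panc-1, Panc-1R, PDAC-3) or 5×10³/well (Capan-1) and preincubated 24 h at 37 °C. Fixation was cold TCA, staining 0.4% SRB, solubilisation Tris pH 8.8, read at 490/540 nm. Growth was taken versus vehicle, day-0 corrected, and IC50 fitted nonlinearly; three independent experiments, mean ± SEM.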

Assay [2] can be described thus: Antiproliferative activity against human PDAC-3 cells assessed as inhibition of cell growth incubated for 72 hrs by SRB assay. Type of assay: functional, cell-based. The settings on record: PDAC-3, 72 h. The method in brief: as §1
Assay [3] has as its system CAPAN-1. Briefly: Antiproliferative activity against human Capan-1 cells assessed as reduction in cell growth incubated for 72 hrs by SRB assay. Type of assay: functional, cell-based. The settings on record: CAPAN-1, 72 h. The method in brief:
as §1
A general note: The SRB assay estimates cell density from bound dye.

A short description of assay [4]: Antiproliferative activity against gemicitabine-resistant human Panc-1R cells incubated for 72 hrs by SRB assay. Type of assay: functional, cell-based. The settings on record: PANC-1, 72 h. The method in brief: as §1
Assay [5] is described as follows: Antiproliferative activity against human SUIT-2 cells assessed as reduction in cell growth incubated for 72 hrs by SRB assay. The settings on record: SUIT-2, 72 h. Type of assay: functional, cell-based. Summed up: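 SUIT-2 cells seeded at 3 × 10³/well in triplicate and left 24 h at 37 °C. Cells were fixed with cold TCA, stained with 0.4% SRB in 1% acetic acid and dissolved in Tris pH 8.8. A490/A540 was read vs vehicle, corrected for day-0 OD. IC50 came from nonlinear curve fit; mean of three experiments.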

Assay [6] concerns the target Focal adhesion kinase 1 (Homo sapiens) (UniProt Q05397). Description: Inhibition of PTK2 in human SUIT-2 cells assessed as inhibition of PTK2 phosphorylation at Y397 residue at 5XIC50 incubated for 24 hrs by western blot analysis. It counts as cell-based. On the technique in general: In western blotting, separated proteins are transferred to a membrane and probed.
Assay [7] shares this target. Description: Inhibition of PTK2 in human CAPAN-1 cells assessed as inhibition of PTK2 phosphorylation at Y397 residue at 5XIC50 incubated for 24 hrs by western blot analysis. It counts as cell-based.
For assay [8] the target is unchanged. Briefly: Inhibition of PTK2 in human Panc-1 cells assessed as inhibition of PTK2 phosphorylation at Y397 residue at 5XIC50 incubated for 24 hrs by western blot analysis. Type of assay: cell-based.

SMILES strings stand for the structures. Calls of active or inactive are those of the source. The calls are words filed in the database; no cut-off is given here.

A word on the IC50: it is the point on the concentration scale where inhibition reaches its midpoint.

Chain of Focal adhesion kinase 1 (Homo sapiens) (Q05397 2-1052 limits assumed): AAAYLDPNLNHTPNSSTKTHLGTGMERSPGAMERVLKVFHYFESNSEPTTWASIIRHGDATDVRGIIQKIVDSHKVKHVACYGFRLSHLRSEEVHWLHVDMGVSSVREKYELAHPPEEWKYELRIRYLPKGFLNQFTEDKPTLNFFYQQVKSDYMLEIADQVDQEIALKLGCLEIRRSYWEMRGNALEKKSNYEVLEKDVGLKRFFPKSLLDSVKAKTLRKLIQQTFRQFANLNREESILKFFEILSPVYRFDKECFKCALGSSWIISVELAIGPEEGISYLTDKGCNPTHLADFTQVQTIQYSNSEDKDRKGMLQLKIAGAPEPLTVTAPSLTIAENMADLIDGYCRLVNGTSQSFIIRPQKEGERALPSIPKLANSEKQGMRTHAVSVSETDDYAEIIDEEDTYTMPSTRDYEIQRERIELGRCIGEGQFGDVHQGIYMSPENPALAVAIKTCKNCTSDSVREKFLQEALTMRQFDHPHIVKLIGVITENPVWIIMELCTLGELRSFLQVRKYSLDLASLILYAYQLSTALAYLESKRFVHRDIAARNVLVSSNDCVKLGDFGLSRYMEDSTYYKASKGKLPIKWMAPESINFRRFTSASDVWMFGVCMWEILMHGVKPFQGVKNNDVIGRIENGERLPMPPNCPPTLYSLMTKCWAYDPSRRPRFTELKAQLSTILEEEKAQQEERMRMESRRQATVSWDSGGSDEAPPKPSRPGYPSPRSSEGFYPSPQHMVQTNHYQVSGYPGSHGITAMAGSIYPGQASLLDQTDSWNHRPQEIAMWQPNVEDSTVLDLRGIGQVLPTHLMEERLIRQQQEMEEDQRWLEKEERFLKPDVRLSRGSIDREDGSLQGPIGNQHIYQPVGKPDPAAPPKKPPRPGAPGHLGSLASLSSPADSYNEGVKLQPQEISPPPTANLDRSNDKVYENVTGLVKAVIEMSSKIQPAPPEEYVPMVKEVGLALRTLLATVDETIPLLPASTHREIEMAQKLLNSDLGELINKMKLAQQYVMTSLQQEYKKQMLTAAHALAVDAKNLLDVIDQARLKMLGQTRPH

As to `O=c1[nH]cc(F)c(=O)[nH]1` [FLUOROURACIL], the IC50 in assay [1] was determined as 4.3 µM; in assay [2], 0.56 µM; in assay [3] it was 0.47 µM; in assay [4] it was 4.5 µM; in assay [5], 0.91 µM.
For the compound `O=Cc1c(-c2ccc(F)cc2)nc2sc(-c3c[nH]c4ccccc34)nn12`, the IC50 was 10.5 µM in assay [1], 8.83 µM in assay [3] and 7.93 µM in assay [5].
On to `COc1ccc(OC)c(-c2nc3sc(-c4cn(C)c5ccccc45)nn3c2C=O)c1`, for which the values for the IC50 in assay [1], in assay [3] and in assay [5] were over 16 µM, 5.73 µM and 12.5 µM, respectively.
The like results for `COc1ccc(OC)c(-c2nc3sc(-c4c[nH]c5ccc(Br)cc45)nn3c2C=O)c1` were, in that order, 10.6 µM, 8.24 µM and 8.7 µM.
Regarding `COc1cccc(-c2nc3sc(-c4c[nH]c5ccccc45)nn3c2C=O)c1`, the IC50 is over 16 µM in assay [1], over 16 µM in assay [3] and 11.5 µM in assay [5].
With `O=Cc1c(-c2ccccc2)nc2sc(-c3c[nH]c4ccccc34)nn12`, the results for the IC50 in assay [1], in assay [3] and in assay [5] were 12.4 µM, 10.5 µM and 9.56 µM, respectively.
The like results for `COc1ccc(OC)c(-c2nc3sc(-c4c[nH]c5ccccc45)nn3c2C=O)c1` were, in that order, over 16 µM, over 16 µM and 13 µM.
For the compound `Nc1ccn([C@@H]2O[C@H](CO)[C@@H](O)C2(F)F)c(=O)n1` [GEMCITABINE], the IC50 in assay [1] was 0.15 µM; in assay [2], 0.03 µM; in assay [3], 0.02 µM; in assay [4], over 10 µM; in assay [5], 0.01 µM.
As for `c1ccc2c(-c3nn4cc(-c5ccsc5)nc4s3)c[nH]c2c1`, the inhibition result in assay [6], in assay [7] and in assay [8] was “Active” in each case.
As to `Cn1cc(-c2nn3cc(-c4ccsc4)nc3s2)c2ccccc21`, the inhibition result in assay [6], in assay [7] and in assay [8] was “Active” each time.

The values are drawn from ChEMBL document CHEMBL4680190, “Imidazo[2,1-b] [1,3,4]thiadiazoles with antiproliferative activity against primary and gemcitabine-resistant pancreatic cancer cells” (Eur J Med Chem, 2020).
